Screening data (PubChem)
AI-2 QS mod = Vibrio harveyi AI-2 quorum sensing modulators, primary screen, JMH597 strain, luminescence/OD600 ratio; Vibrio harveyi JMH597 AI-2 luminescence/OD600 ratio, 9 h; hits give low values; strain lacks LuxN and CqsS sensors; 0 = neutral-control median; activity change, % at 7.5 µM; hit rate 0.4% among 300,000; in the data active means activity change below about -75%, passing the limit was not always enough;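 further: luminescence divided by OD600 gain over 9 h not by final OD600 alone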
TbMetRS inhib = T. brucei MetRS inhibitors, primary screen, biochemical, luminescence; inhibition, % at 11.9 µM; hit rate 0.4% among 360,000; purified T. brucei MetRS, ATP depletion, Kinase-Glo luminescence; methionyl-tRNA synthetase (Trypanosoma brucei brucei);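 active means inhibition above a per-plate cutoff of the control wells' mean inhibition plus 3 SD, cut at about 5.5% in these data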
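technique = Kinase-Glo luminescence, ATP depletion format | system = purified MetRS (methionyl-tRNA synthetase) enzyme from Trypanosoma brucei | timing = 15 min preincubation, 2 h reaction, all 25 °C | evaluation = percent inhibition versus plate control medians | dosing = single dose, 11.9 µM final nominal, 0.9% final DMSO | also added = substrates ATP, L-methionine and bulk Escherichia coli tRNA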
MsrA act = bovine MsrA enzyme activators, primary screen, biochemical, absorbance, HTS | Methionine sulfoxide reductase A (Bos taurus) | purified bovine MsrA, absorbance read-out | activation, % at 10.6 µM | hit rate 0.3% among 360,000 | AID 602163, 2012; in the data active means activation above about 7.5%
MsrA inh = bovine MsrA enzyme inhibitors, primary screen, biochemical, absorbance, HTS | purified bovine MsrA, absorbance read-out | hit rate 0.75% among 360,000 | inhibition, % at 15.5 µM | Methionine sulfoxide reductase A (Bos taurus); in the data active means inhibition above about 4.5%
m5-HT2A agonist = mouse Htr2a agonists via beta-arrestin recruitment, primary screen, cell-based, luminescence | 5-hydroxytryptamine receptor 2A (Mus musculus), P35363 | CHO-K1 mHTR2A beta-arrestin complementation; percent of 30 µM serotonin response | activation, % at 7.6 µM | hit rate 0.66% among 360,000;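 active means activation above a run cutoff, the mean activation of all tested compounds plus 3 SD, cut at about 14% in these data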
AHR activator = AHR activators, primary screen, cell-based, luminescence, luciferase reporter, human. activation, % at 5 µM. AHR-responsive luciferase reporter cells. hit rate 2.5% among 320,000. AID 2796, 2010; in the data active means activation above about 47%
Of the large screens only hits and unclear results are named; the others gave an inactive call. The list is not random: actives were taken first. Their share in the collection is about 4.4%.

CN(c1ccc(O)cc1)c1nc(-c2cccs2)cs1	AHR activator 47.2
Brc1ccc(-c2nc(-c3cccnc3)no2)o1	AHR activator 63
c1csc(-c2cn3ccc4ccccc4c3n2)c1	AHR activator 57.2
Cc1nc2ccccc2nc1SCC(=O)c1ccccc1	AHR activator 48
CCCc1cc(=O)oc2cc(OCC(=O)NCCCn3ccnc3)c(Cl)cc12	none (no result: AI-2 QS mod)
Cc1ccc(-c2cc(NC(=O)Cc3c[nH]c4ccccc34)ccc2N(C)c2cccnc2)cc1	none (no result: AI-2 QS mod, TbMetRS inhib, MsrA act, m5-HT2A agonist, AHR activator)
Cc1nc(SCC(=O)c2cccs2)c2oc3ccccc3c2n1	AHR activator 71.9
Clc1ccc(-c2nnc3sc(-c4ccc(Br)o4)nn23)cc1	AHR activator 61.4 (no result: AI-2 QS mod)
O=C(ON=C1CCN(S(=O)(=O)c2ccccc2)CC1)c1ccc(F)cc1	none
COc1ccc(N2CCN(CC(=O)Nc3ccccc3C(=O)NCc3ccccc3)CC2)cc1	none (no result: AI-2 QS mod)
COc1ccc(NC(=O)c2cccc([N+](=O)[O-])c2)cc1	none
C/C(=N\NC(=O)c1c[nH]c2ccccc12)c1ccc2c(c1)OCO2	AHR activator 93.3
CCN1CCN(C(=O)CS(=O)(=O)Cc2nc(-c3cccc(OC)c3)oc2C)CC1	none
C=CCN1N=C(/C=C/c2ccc(C)cc2)CCC1=O	MsrA inh 4.6
COc1ccc(C(=O)C[n+]2cc(Br)cc3ccccc32)cc1[N+](=O)[O-]	AHR activator 71
Cc1ccc(Nc2nnc(SCc3cc(=O)n4ccsc4n3)s2)c(C)c1	AHR activator 48.2
C=CCn1cccc(C(=O)Nc2cc(OC)ccc2OC)c1=O	MsrA inh 4.7, AHR activator 60
CSC1=Nc2ccccc2N=C(N2CCCC2)C1	none (no result: AI-2 QS mod, TbMetRS inhib, MsrA act, m5-HT2A agonist, AHR activator)
CCN1CCN(C(C(=O)NC2CCCCC2)c2ccnc3ccccc23)CC1 (centres undefined)	none (no result: AI-2 QS mod, AHR activator)
c1ccc2c(c1)ncn2-c1ccc(-c2ccnc(-c3ccncc3)n2)cc1	none
Cc1sc(NC(=O)c2cc(-c3ccc(Cl)cc3)nc3ccccc23)c(C(N)=O)c1C	none
CCN(CC(=O)Nc1c(F)cccc1F)C(=O)c1ccccn1	none (no result: AI-2 QS mod)
O=C(Cc1cccs1)NNC(=S)NC(=O)c1ccco1	AI-2 QS mod -83.8
c1ccc(-c2cn3c4c(sc3n2)CCCC4)cc1	AHR activator 66
C=CCO[C@H]1CN(C(=O)OC)[C@@H](c2ccccc2Br)C[C@H]1OCC=C	none (no result: AI-2 QS mod, TbMetRS inhib, MsrA act, m5-HT2A agonist, AHR activator)
COc1ccc(/C=C(\NC(=O)c2ccc(C)cc2)C(=O)N2CCCCC2)cc1	none
CCc1ccc(NC(=O)CSc2nnc(C)c(=O)n2N)cc1	none
Cc1nc(NC(=O)COc2ccccc2)sc1C(=O)Nc1ccccc1	AHR activator 66
O=C(NCCC(c1ccccc1)c1ccccc1)c1cnc2sccn2c1=O	none
O=[N+]([O-])c1ccccc1/C=C/c1ccc2ccccc2n1	AHR activator 75 (no result: AI-2 QS mod)
COc1ccc(C(C)(C)C)cc1NC(=O)c1c(C)noc1C	AHR activator 81
Cc1ccc(S(=O)(=O)Nc2ccccc2C(=O)Nc2nc(-c3ccc(F)cc3)cs2)cc1	none
O=C(Nc1ccc2cn[nH]c2c1)c1ccccc1F	AHR activator 105
COCCN(C(=O)c1cc(S(=O)(=O)N2CCCCC2)ccc1Cl)c1c(N)n(CC(C)C)c(=O)[nH]c1=O	none (no result: AI-2 QS mod, AHR activator)
Cc1sc2c(c1C)C(=O)NC(c1cccc(O)c1)N2 (centres undefined)	AHR activator 54.9 (no result: TbMetRS inhib, MsrA act, MsrA inh, m5-HT2A agonist)
COc1ccccc1NC(=O)c1cc2ccccc2o1	AHR activator 74
